Source: ChEMBL document CHEMBL3351820, “Development of novel membrane active lipidated peptidomimetics active against drug resistant clinical isolates” (Bioorg Med Chem, 2014)
Values after ≈ are worked out from the molar mass of the structure shown. Active and inactive are the calls of the source. No cut-off for these calls is given here. Where a SMILES comes first, the peptide text is derived from it. [ ]: non-standard residue; d: D form. The star is where a group is joined. Myristoyl = CCCCCCCCCCCCCC(=O)*; 3Abz = Nc1cccc(C(=O)O)c1; Orn = NCCC[CH](N)C(=O)O

What was measured:
Aspergillus fumigatus [1] = experiment: Antifungal activity against fluconazole-resistant Aspergillus fumigatus IGMC/LM1/0336 after 24 hrs by M27-A method; type: functional; conditions: IGMC/LM1/0336, 24 h
How it was run: (§1)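 Fungi at 2.5×10^3 cfu/mL in RPMI 1640 (L-glutamine, no glucose or NaHCO3, pH 7.0 with 0.165 M MOPS). Mixed 1:1 with serial 2-fold dilutions in water, incubated at 37 °C with shaking, 24 h for A. fumigatus and 48–72 h for C. albicans. Growth read by absorbance at 600 nm. MIC taken as the lowest concentration with no growth.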

Aspergillus niger = experiment: Antifungal activity against Aspergillus niger ATCC 64028 after 24 hrs by M27-A method; type: functional; conditions: ATCC 64028, 24 h
How it was run: (§2)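 Fungi at 2.5×10^3 cfu/mL in RPMI 1640 (L-glutamine, no glucose or NaHCO3, buffered pH 7.0 with 0.165 M MOPS), mixed 1:1 with serial 2-fold aqueous dilutions. Incubated at 37 °C with shaking, 24 h for Aspergillus, 48-72 h for Candida and Cryptococcus; A600 read. MIC taken as lowest concentration with no growth.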

Escherichia coli [2] = experiment: Bactericidal activity against Escherichia coli MTCC 0723 at 4 to 8 times MIC by time-kill assay; type: functional, organism-based
How it was run: (§3)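 Time-kill: mid-log cells (2×10^5 CFU/mL) in MHB, untreated or exposed at 1, 2, 4 and 8×MIC at 37 °C. Aliquots taken at 0, 15, 30, 60, 120 and 240 min, serially 10-fold diluted, plated on Mueller-Hinton agar for 18 h at 37 °C. Log CFU/mL plotted against time versus untreated control; two independent experiments in triplicate.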

Escherichia coli [3] = experiment: Growth inhibition of Escherichia coli MTCC 0723 at 2 times MIC by time-kill assay; type: functional, organism-based; how it was run: as §3
Escherichia coli [4] = experiment: Bactericidal activity against Escherichia coli MTCC 0723 assessed as log reduction in bacterial growth at 4 to 8 times MIC up to 30 mins by time-kill assay relative to control; type: functional; how it was run: as §3
Staphylococcus aureus [5] = experiment: Bactericidal activity against Staphylococcus aureus MTCC 3160 assessed as log reduction in bacterial growth at 4 to 8 times MIC up to 30 mins by time-kill assay relative to control; type: functional; how it was run: as §3
Staphylococcus aureus [6] = experiment: Bactericidal activity against Staphylococcus aureus MTCC 3160 at 4 to 8 times MIC by time-kill assay; type: functional, organism-based; how it was run: as §3
Staphylococcus aureus [7] = experiment: Growth inhibition of Staphylococcus aureus MTCC 3160 at 2 times MIC by time-kill assay; type: functional, organism-based; how it was run: as §3
[8] = Membrane permeabilization activity assessed as release of calcein from PE/PG liposomes at 4 ug/ml after 5 mins by spectrofluorimetry; type: ADME
How it was run: (§4)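 Calcein-loaded LUVs, PE/PG (bacterial mimic) or PC/PE/PI/ergosterol (fungal mimic), exposed to 1-20 μg/mL for 5 min before fluorescence reading. Triton X-100 in Tris-HCl/NaCl/EDTA buffer sets 100% leakage; % leakage = 100(F−F0)/(Ft−F0). Run in triplicate, two independent experiments, mean ± SD.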

[9] = Membrane permeabilization activity assessed as release of calcein from PC/PE/PI/ergosterol liposomes at 20 ug/ml after 5 mins by spectrofluorimetry; type: ADME; how it was run: as §4
[10] = Membrane permeabilization activity assessed as release of calcein from PE/PG liposomes at 20 ug/ml after 5 mins by spectrofluorimetry; type: ADME; how it was run: as §4
[11] = Membrane permeabilization activity assessed as release of calcein from PC/PE/PI/ergosterol liposomes at 4 ug/ml after 5 mins by spectrofluorimetry; type: ADME; how it was run: as §4
Escherichia coli [12] = experiment: Membrane disruption effect in Escherichia coli MTCC 0723 assessed as surface blebs and aggregation at 4 times MIC by scanning electron microscopy; type: functional, organism-based
How it was run: (§5)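 SEM: E. coli and S. aureus at 1×10^6 CFU/mL in 10 mM PBS pH 7.4 with 100 mM NaCl, exposed at 4×MIC at 37 °C. […] After 30 min, cells fixed in 4% glutaraldehyde/0.2 M cacodylate for 3 h at 4 °C, ethanol-dehydrated, HMDS-dried, gold-coated (~20 nm).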

Staphylococcus aureus [13] = experiment: Membrane disruption effect in Staphylococcus aureus MTCC 3160 assessed as surface blebs and aggregation at 4 times MIC by scanning electron microscopy; type: functional, organism-based; how it was run: as §5
Escherichia coli [14] = experiment: Binding affinity to Escherichia coli plasmid DNA at 12 ug/ml after 1 hr by gel retardation assay
How it was run: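 Gel retardation: 100 ng plasmid DNA from E. coli PGI/DML02292 mixed with varying peptide amounts in binding buffer (10 mM Tris-HCl pH 8.0, 5% glycerol, 1 mM EDTA, 1 mM DTT, 20 mM KCl, 50 μg/mL BSA). Held 1 h at room temperature, then run on 1% agarose in 0.5× TBE. Polymyxin B as standard.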

Staphylococcus aureus [15] = experiment: Antibacterial activity against methicillin-resistant Staphylococcus aureus PGI/ DML03149 clinical isolate after 16 days by serial passage resistance development assay; type: functional, organism-based
How it was run: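 MRSA clinical isolate serially passaged for 16 days. Each day MICs were set up in microtiter wells over doubling-dilution concentrations, 18 h incubation. Cells from triplicate wells at the concentration still permitting visible growth were diluted to about 2×10^5 CFU/mL to seed the next exposure. MIC was tracked across passages.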

[16] = Proteolytic stability assessed as alpha-chymotrypsin (unknown origin)-mediated degradation after 4 days by analytical RP-HPLC; type: ADME, Homo sapiens; conditions: 96 h
How it was run: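 Peptide (1 mg/mL sample solution) and enzyme solution (1 mg per 50 mL) in 0.1 M NH4HCO3 pH 8.2, combined with buffer and incubated at 37 °C. Aliquots taken over time, quenched with 10% formic acid. Remaining peptide quantified by C18 RP-HPLC with a water/acetonitrile gradient (0.05% TFA); enzyme-free control run alongside.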

Plasma = experiment: Stability in human plasma after 24 hrs by analytical RP-HPLC; type: ADME, cell-free
How it was run: (§6)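 Heparinized fresh human plasma (1 mL) plus 50 μL of a […] aqueous stock, incubated at 37 °C. At intervals, 100 μL aliquots precipitated with 200 μL 95% ethanol, held 15 min at 4 °C, spun at 18,000 g for 2 min. Supernatant analysed by C18 RP-HPLC.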

[17] = Stability in human plasma after 4 days by analytical RP-HPLC; type: ADME, cell-free; conditions: read-out: Stability; how it was run: as §6
Escherichia coli [18] = experiment: Antibacterial activity against Escherichia coli MTCC 0723 after 18 hrs by micro dilution broth assay; type: functional; conditions: MTCC 0723, 18 h
How it was run: (§7)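 Broth microdilution (modified CLSI): mid-log inoculum at 10^5 CFU/mL in Mueller-Hinton broth; serial 2-fold dilutions of sample in 0.001% acetic acid with 0.2% BSA added. Incubated overnight at 37 °C with agitation; A600 read at 18 h. Drug-free culture and uninoculated broth as controls; triplicate.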

Escherichia coli [19] = experiment: Antibacterial activity against imipenem-resistant Escherichia coli PGI/ DML02292 clinical isolate after 18 hrs by micro dilution broth assay; type: functional; conditions: PGI/ DML02292, 18 h
Pseudomonas aeruginosa = experiment: Antibacterial activity against Pseudomonas aeruginosa MTCC 2295 after 18 hrs by micro dilution broth assay; type: functional; conditions: MTCC 2295, 18 h; how it was run: as §7
Staphylococcus aureus [20] = experiment: Antibacterial activity against Staphylococcus aureus MTCC 3160 after 18 hrs by micro dilution broth assay; type: functional; conditions: MTCC 3160, 18 h; how it was run: as §7
Staphylococcus aureus [21] = experiment: Antibacterial activity against methicillin-resistant Staphylococcus aureus PGI/ DML03149 clinical isolate after 18 hrs by micro dilution broth assay; type: functional; conditions: PGI/ DML03149, 18 h
Bacillus subtilis = experiment: Antibacterial activity against Bacillus subtilis MTCC 2763 after 18 hrs by micro dilution broth assay; type: functional; conditions: MTCC 2763, 18 h; how it was run: as §7
[22] = Hemolytic activity in human RBCs; type: ADME, cell-based, Erythrocyte; conditions: red blood cells (RBCs)
How it was run: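 Washed fresh human erythrocytes, 4% (v/v) in PBS (35 mM phosphate, 150 mM NaCl, pH 7.2), mixed 1:1 with 2-fold dilutions in PBS. Incubated 1 h at 37 °C without agitation, then centrifuged at 1000 g for 5 min. Supernatant hemoglobin read at 440 nm; % hemolysis = 100(A−A0)/(At−A0).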

[23] = Therapeutic index, ratio of HC50 for human RBCs to MIC for Escherichia coli MTCC 0723; conditions: red blood cells (RBCs), read-out: TI
[24] = Therapeutic index, ratio of HC50 for human RBCs to MIC for Staphylococcus aureus MTCC 3160; conditions: red blood cells (RBCs), read-out: TI
Candida albicans [25] = experiment: Antifungal activity against Candida albicans ATCC 24433 after 48 to 72 hrs by M27-A method; type: functional; how it was run: as §2
Candida albicans [26] = experiment: Antifungal activity against fluconazole-resistant Candida albicans PGI/ DML0109 clinical isolate after 48 to 72 hrs by M27-A method; type: functional; how it was run: as §1
Cryptococcus neoformans = experiment: Antifungal activity against Cryptococcus neoformans ATCC 2344 after 48 to 72 hrs by M27-A method; type: functional; how it was run: as §2
Aspergillus fumigatus [27] = experiment: Antifungal activity against Aspergillus fumigatus ATCC 42203 after 24 hrs by M27-A method; type: functional; conditions: ATCC 42203, 24 h; how it was run: as §2

With `CCCCCCCCCCCCCC(=O)Nc1cccc(C(=O)NC(CCCN)C(=O)NC(CCCN)C(=O)NC(CCCN)C(=O)NC(CCCN)C(N)=O)c1` (configuration not stated) ({Myristoyl-3Abz}-[Orn][Orn][Orn][Orn]-NH2; configuration not given here) the MIC (Aspergillus fumigatus [1]) was 4 mg/L (≈ 4.98 µM), the MIC (Aspergillus niger) was 3 mg/L (≈ 3.74 µM) and the Activity (Escherichia coli [2]) was “Active”. For the same molecule, the “growth inhibition (GI)” value (Escherichia coli [3]) was “Active”, the FC (Escherichia coli [4]) was 5 and the FC (Staphylococcus aureus [5]) was 5. For the same molecule, the Activity (Staphylococcus aureus [6]) was “Active”, the “growth inhibition (GI)” value (Staphylococcus aureus [7]) was “Active” and the Activity [8] was 58%. The Activity [9] was 77%, the Activity [10] was 93% and the Activity [11] was 29%. The Activity (Escherichia coli [12]) was “Active”, the Activity (Staphylococcus aureus [13]) was “Active” and the Activity (Escherichia coli [14]) was “inactive”. The Activity (Staphylococcus aureus [15]) was “Active”, the Stability [16] was “Stable” and the Stability (Plasma) was “Stable”. It also gave a remaining at 96 h [17] of 76%, an MIC (Escherichia coli [18]) of 1.25 mg/L (≈ 1.56 µM) and an MIC (Escherichia coli [19]) of 3.1 mg/L (≈ 3.86 µM). It also gave an MIC (Pseudomonas aeruginosa) of 2 mg/L (≈ 2.49 µM), an MIC (Staphylococcus aureus [20]) of 1.5 mg/L (≈ 1.87 µM) and an MIC (Staphylococcus aureus [21]) of 2 mg/L (≈ 2.49 µM). For the same molecule, the MIC (Bacillus subtilis) was 10 mg/L (≈ 12.5 µM), the HC50 [22] was 500 µg/mL and the selectivity ratio [23] was 400. The selectivity ratio [24] was 333, the MIC (Candida albicans [25]) was 3.1 mg/L (≈ 3.86 µM) and the MIC (Candida albicans [26]) was 4 mg/L (≈ 4.98 µM). The MIC (Cryptococcus neoformans) was 6.25 mg/L (≈ 7.78 µM) and the MIC (Aspergillus fumigatus [27]) was 2.25 mg/L (≈ 2.8 µM).
